Experimental data: ChEMBL document CHEMBL1921669, “In vivo PET imaging of histone deacetylases by 18F-suberoylanilide hydroxamic acid (18F-SAHA)” (J Med Chem, 2011); call rule not given here

Experiments:
[1] = molecular target: Histone deacetylase 1 (Homo sapiens, UniProt Q13547); assay: Inhibition of human recombinant full-length HDAC1 using fluorophore conjugated substrate by fluorescence assay
[2] = molecular target: Histone deacetylase 2 (Homo sapiens, UniProt Q92769); assay: Inhibition of human recombinant full-length HDAC2 using fluorophore conjugated substrate by fluorescence assay
[3] = molecular target: Histone deacetylase 3 (Homo sapiens, UniProt O15379); assay: Inhibition of human recombinant full-length HDAC3 using fluorophore conjugated substrate by fluorescence assay
[4] = molecular target: T1, Protein deacetylase HDAC6 (Homo sapiens, UniProt Q9UBN7); assay: Inhibition of human recombinant full-length HDAC6 using fluorophore conjugated substrate by fluorescence assay
T1 sequence (Q9UBN7 whole entry): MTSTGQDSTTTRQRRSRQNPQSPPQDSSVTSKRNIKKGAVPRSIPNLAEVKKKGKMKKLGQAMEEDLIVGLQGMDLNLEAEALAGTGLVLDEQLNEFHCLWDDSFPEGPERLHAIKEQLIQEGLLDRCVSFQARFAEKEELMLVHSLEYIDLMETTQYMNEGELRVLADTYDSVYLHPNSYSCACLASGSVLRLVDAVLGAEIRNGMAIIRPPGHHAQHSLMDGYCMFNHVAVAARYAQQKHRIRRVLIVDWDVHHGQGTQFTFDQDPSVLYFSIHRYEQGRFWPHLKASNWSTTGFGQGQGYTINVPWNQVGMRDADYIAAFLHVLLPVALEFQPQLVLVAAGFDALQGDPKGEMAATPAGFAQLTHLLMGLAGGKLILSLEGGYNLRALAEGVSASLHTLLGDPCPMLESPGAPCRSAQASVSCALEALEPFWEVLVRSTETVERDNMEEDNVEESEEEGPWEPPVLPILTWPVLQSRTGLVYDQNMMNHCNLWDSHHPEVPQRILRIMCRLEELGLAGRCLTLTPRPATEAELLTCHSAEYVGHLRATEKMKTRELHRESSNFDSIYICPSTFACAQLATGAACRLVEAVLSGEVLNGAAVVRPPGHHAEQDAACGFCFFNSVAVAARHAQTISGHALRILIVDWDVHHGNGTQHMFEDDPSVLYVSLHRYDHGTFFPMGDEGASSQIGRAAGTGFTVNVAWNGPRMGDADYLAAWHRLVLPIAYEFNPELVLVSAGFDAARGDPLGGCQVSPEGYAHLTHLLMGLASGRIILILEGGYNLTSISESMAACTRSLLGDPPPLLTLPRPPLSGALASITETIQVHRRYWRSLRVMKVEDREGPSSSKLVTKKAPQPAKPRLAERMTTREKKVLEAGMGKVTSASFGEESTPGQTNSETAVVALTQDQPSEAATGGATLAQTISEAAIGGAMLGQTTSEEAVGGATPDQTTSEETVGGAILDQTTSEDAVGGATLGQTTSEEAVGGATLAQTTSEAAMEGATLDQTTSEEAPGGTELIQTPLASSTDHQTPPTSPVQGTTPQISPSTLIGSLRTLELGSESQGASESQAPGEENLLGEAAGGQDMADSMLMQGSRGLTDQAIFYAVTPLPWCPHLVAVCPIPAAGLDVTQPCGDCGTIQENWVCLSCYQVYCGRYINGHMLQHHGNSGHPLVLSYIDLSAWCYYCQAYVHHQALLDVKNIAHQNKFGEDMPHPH

[5] = tested on: Mus musculus; assay: Biodistribution in human A2780 cells xenografted Nu/Nu mouse tumor at 2 mg in 100 uL of 60% PEG400 40% water, ip by PET-CT analysis; format: ADME, organism-based, Neoplasm; conditions: in vivo, TDE = time-dependent effect
Summary of the method: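 Nu/Nu mice (n = 5) carried subcutaneous A2780 human ovarian cancer implants (10⁶ cells in Matrigel per flank) and were imaged 10 days later under isoflurane 1.5%. The 18F tracer was scanned by PET-CT (about 80 min acquisition) before and after competition. […] Read-out was the tumor/muscle ratio.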

[6] = tested on: Nucleic Acid; assay: Ratio of drug uptake in tumor to muscle in human A2780 cells xenografted Nu/Nu mouse at 2 mg in 100 uL of 60% PEG400 40% water, ip administered as 2 dose every 24 hrs interval measured after 3 hrs of post last dose by PET-CT analysis; format: ADME, organism-based; conditions: in vivo
Summary of the method: (§1)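 Nu/Nu mice (n = 5) bearing subcutaneous flank A2780 human ovarian cancer xenografts (10⁶ cells in Matrigel per flank), imaged 10 days after implantation. ¹⁸F-labelled tracer PET-CT under isoflurane anaesthesia (1.5%, O₂ 2 L/min), each acquisition ~80 min. […] Read-out: tumor/muscle uptake ratio.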

[7] = tested on: Nucleic Acid; assay: Ratio of drug uptake in tumor to muscle in human A2780 cells xenografted Nu/Nu mouse at 2 mg in 100 uL of 60% PEG400 40% water, ip after 3 hrs by PET-CT analysis; format: ADME, organism-based; conditions: in vivo; summary of the method: as §1
[8] = Initial half life in iv dosed mouse plasma; format: ADME, organism-based; conditions: read-out: alphat1/2
[9] = tested on: Mus musculus; assay: Biodistribution in C57BL/6 mouse whole blood at 243 +/- 25 uCi, iv using 60% PEG400, 40% water formulation; format: ADME, organism-based; conditions: in vivo
Summary of the method: (§2)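 The 18F tracer was given to C57BL/6 mice by tail-vein iv bolus, n = 3 per vehicle. Vehicles were 60% PEG400 in water, 10% DMSO in water, or 20% DMAC:Solutol (1:1) in saline. Serial retro-orbital blood was drawn into tared capillary tubes, weighed and gamma-counted to give the blood time-activity curve.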

[10] = tested on: Mus musculus; assay: Biodistribution in C57BL/6 mouse whole blood at 243 +/- 25 uCi, iv using 10% DMSO, 90% water formulation; format: ADME, organism-based; conditions: in vivo; summary of the method: as §2
[11] = tested on: Mus musculus; assay: Biodistribution in C57BL/6 mouse whole blood at 243 +/- 25 uCi, iv using […] dimethylacetamide, 10% Solutol HS15, 80% PBS formulation; format: ADME, organism-based; conditions: in vivo; summary of the method: as §2
[12] = tested on: Kidney; assay: Biodistribution in C57BL/6 mouse kidney at 241 +/- 18 uCi, iv; format: ADME, organism-based; conditions: in vivo
Summary of the method: (§3)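 Six C57BL/6 mice got the 18F tracer by tail-vein iv injection. Groups were sacrificed at 1 h (n = 3) and 3 h (n = 3) after dosing. Tissues were excised and weighed, and 18F activity was counted by gamma counter. Values are expressed as % injected dose per gram of tissue.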

[13] = tested on: Liver; assay: Biodistribution in C57BL/6 mouse liver at 241 +/- 18 uCi, iv; format: ADME, organism-based; conditions: in vivo; summary of the method: as §3
[14] = tested on: Blood; assay: Biodistribution in C57BL/6 mouse blood at 241 +/- 18 uCi, iv; format: ADME, organism-based; conditions: in vivo; summary of the method: as §3
[15] = tested on: Heart; assay: Biodistribution in C57BL/6 mouse heart at 241 +/- 18 uCi, iv; format: ADME, organism-based; conditions: in vivo; summary of the method: as §3
[16] = tested on: Mus musculus; assay: Biodistribution in C57BL/6 mouse thymus at 241 +/- 18 uCi, iv; format: ADME, organism-based; conditions: in vivo; summary of the method: as §3
[17] = tested on: Brain; assay: Biodistribution in C57BL/6 mouse brain at 241 +/- 18 uCi, iv; format: ADME, organism-based; conditions: in vivo; summary of the method: as §3

Chain of Histone deacetylase 3 (O15379 whole entry): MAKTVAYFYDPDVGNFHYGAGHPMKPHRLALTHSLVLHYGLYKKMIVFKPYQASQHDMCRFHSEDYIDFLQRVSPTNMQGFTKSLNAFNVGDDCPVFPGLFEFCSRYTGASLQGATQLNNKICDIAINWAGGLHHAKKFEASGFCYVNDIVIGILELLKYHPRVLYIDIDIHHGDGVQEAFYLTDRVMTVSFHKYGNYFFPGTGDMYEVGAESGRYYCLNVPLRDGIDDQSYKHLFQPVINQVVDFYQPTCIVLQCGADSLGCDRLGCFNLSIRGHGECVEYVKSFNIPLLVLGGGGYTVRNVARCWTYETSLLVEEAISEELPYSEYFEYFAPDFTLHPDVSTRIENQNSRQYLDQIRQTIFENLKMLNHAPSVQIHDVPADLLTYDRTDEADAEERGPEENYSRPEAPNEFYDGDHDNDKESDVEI
Chain of Histone deacetylase 2 (Q92769 whole entry): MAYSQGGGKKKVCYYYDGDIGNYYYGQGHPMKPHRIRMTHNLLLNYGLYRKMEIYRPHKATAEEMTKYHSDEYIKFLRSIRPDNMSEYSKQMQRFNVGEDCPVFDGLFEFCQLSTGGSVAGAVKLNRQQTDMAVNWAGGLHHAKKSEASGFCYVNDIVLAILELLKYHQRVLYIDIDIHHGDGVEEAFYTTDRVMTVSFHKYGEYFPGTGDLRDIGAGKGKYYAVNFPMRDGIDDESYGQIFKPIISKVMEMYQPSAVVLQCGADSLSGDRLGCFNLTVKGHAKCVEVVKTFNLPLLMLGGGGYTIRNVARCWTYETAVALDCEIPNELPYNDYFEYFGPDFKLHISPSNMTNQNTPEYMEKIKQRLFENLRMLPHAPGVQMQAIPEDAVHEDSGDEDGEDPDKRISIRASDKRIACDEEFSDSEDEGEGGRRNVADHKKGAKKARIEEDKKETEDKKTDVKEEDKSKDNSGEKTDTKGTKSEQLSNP
Chain of Histone deacetylase 1 (Q13547 whole entry): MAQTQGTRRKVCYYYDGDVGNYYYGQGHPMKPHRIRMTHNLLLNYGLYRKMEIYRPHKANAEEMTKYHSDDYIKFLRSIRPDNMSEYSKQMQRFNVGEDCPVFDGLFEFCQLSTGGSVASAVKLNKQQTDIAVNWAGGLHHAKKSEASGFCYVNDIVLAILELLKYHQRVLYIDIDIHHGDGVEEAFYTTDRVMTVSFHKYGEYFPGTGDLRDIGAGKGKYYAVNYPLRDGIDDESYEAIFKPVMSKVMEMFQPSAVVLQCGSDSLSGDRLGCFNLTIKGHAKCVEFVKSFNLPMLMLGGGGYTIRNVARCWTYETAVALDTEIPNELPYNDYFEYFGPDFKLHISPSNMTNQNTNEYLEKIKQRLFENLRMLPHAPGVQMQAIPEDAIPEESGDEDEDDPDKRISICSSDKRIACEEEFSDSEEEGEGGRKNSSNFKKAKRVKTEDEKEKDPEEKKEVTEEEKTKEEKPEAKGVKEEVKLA

IC50 [1] [nM]	IC50 [2] [nM]	IC50 [3] [nM]	IC50 [4] [nM]	Drug uptake [5]	Ratio [6]	Ratio [7]	half-life [8] [min]	Drug uptake [9] [% ID/g]	Drug uptake [10] [% ID/g]	Drug uptake [11] [% ID/g]	Drug uptake [12]	Drug uptake [13]	Drug uptake [14]	Drug uptake [15]	Drug uptake [16]	Drug uptake [17]	Compound
9	12.7	23.9	50.2														O=C(CCCCCCC(=O)Nc1ccc([19F])cc1)NO
				tde	1.3	1.7	< 1	< 1	3	6	Active	Active	Active	Active	Active	Active	O=C(CCCCCCC(=O)Nc1ccc([18F])cc1)NO
